Published values gathered from unrelated publications.
Protocols differ between the studies behind these lines.
Target: Mitogen-activated protein kinase 4 (MAPK4, Homo sapiens, UniProt P31152)

Compound | read-out | method | concentration | remaining binding [%]
CCCOc1ccc([C@H]2[C@H](C(=O)O)[C@@H](c3ccc4c(c3)OCO4)CN2CC(=O)Nc2c(CC)cccc2CC)cc1 | cell-free assay | competition with immobilised ligand | 1 µM | 93
COc1ccnn2ncc(-c3ccnc(N(C)C)n3)c12 | binding | – | 1 µM | 100
CO[C@H]1CC[C@H](CNc2ccc(S(=O)(=O)NC(=O)c3ccc(N4CCN(CC5=C(c6ccc(Cl)cc6)CC(C)(C)CC5)CC4)cc3Oc3cnc4[nH]ccc4c3)cc2[N+](=O)[O-])CC1 | cell-free assay | competition with immobilised ligand | 1 µM | 100
O=C(NCCCN1CCOCC1)c1ccc(Nc2ncc(Cl)c(-c3ccc(Cl)s3)n2)cc1 | binding | competition with immobilised ligand | 1 µM | 1.4
c1cncc(-c2cccc(Nc3nccc(NC4CCCCC4)n3)c2)c1 | binding | competition with immobilised ligand | 10 µM | 95
Cc1cnn2ncc(-c3ccnc(N(C)C)n3)c2c1 | binding | – | 1 µM | 94
Cc1cnc(Nc2ccc(C(=O)N3CCC(N4CCCC4)CC3)cc2)nc1-c1cc2ccccc2s1 | binding | competition with immobilised ligand | 1 µM | 39
Nc1ncc2c(n1)-c1c([nH]c3ccc(C#CC4CC4)cc13)CCCC2 | binding | competition with immobilised ligand | 1 µM | 96
CC1CCCN1c1nccc(-c2cnn3ncccc23)n1 (stereo not drawn) | binding | – | 1 µM | 100
CNC(=O)[C@@H]1CC[C@@H](n2c(-c3ccc4cnccc4c3)nc3ccc(C(=O)NCc4cccc(C(N)=O)c4)cc32)C1 | binding | competition with immobilised ligand | 1 µM | 100
CO[C@@H](C)c1c(Nc2ccc([C@@H](N(C)C(=O)C3CCS(=O)(=O)CC3)C(F)(F)F)cc2)cnc2cc(Cl)nn12 | cell-free assay | competition with immobilised ligand | 1 µM | 100
COc1cnc(Nc2cccc(S(N)(=O)=O)c2)nc1N1CCN(c2ccccc2)CC1 | binding | competition with immobilised ligand | 1 µM | 96
O=C(Nc1cnc(Oc2ccc(F)cc2)nc1)N1CCc2ncccc2[C@@H]1c1ccc(F)cc1 | cell-free assay | competition with immobilised ligand | 1 µM | 95
N[C@H]1CCN(c2nccc(-c3cnn4ncccc34)n2)C1 | binding | – | 1 µM | 100
O=C(Nc1c[nH]nc1C(=O)NC1CCNCC1)c1cc(F)cc(F)c1 | binding | competition with immobilised ligand | 1 µM | 100
CCN1CCN(Cc2ccc(C(=O)Nc3ccc(C)c(Oc4ccc5c(c4)CC(=O)N5)c3)cc2C(F)(F)F)CC1 | binding | competition with immobilised ligand | 1 µM | 100
O=C(c1ccc(Nc2ncc(Cl)c(-c3cc4ccccc4s3)n2)cc1)N1CCC(N2CCCC2)CC1 | binding | competition with immobilised ligand | 1 µM | 20
C[C@H]1CCN(c2nccc(-c3cnn4ncccc34)n2)C1 | binding | – | 1 µM | 93
O=C1NC(c2ccccn2)Sc2ccccc21 (stereo not drawn) | cell-free assay | competition with immobilised ligand | 1 µM | 86
CN(C)c1nccc(-c2cnn3ncccc23)n1 | binding | – | 1 µM | 100
c1ccc(N2CCN(Cc3nc4ccccc4[nH]3)CC2)nc1 | binding | competition with immobilised ligand | 1 µM | 100
